Data on 13 compounds can be found in ChEMBL document CHEMBL1137712, “Antidyslipidemic and antioxidative activities of 8-hydroxyquinoline derived novel keto-enamine Schiffs bases” (Eur J Med Chem, 2009).

Activity calls are given as the source filed them. The rule behind the calls is not given here.

Data set [1] can be described thus: Antioxidant activity assessed as inhibition microsomal lipid peroxidation at 100 ug/ml by thiobarbituric acid test. Also noted: scale not given: the % may be the effect or the level left. Particulars: Microsome. In kind it is functional.
Data set [2] can be described thus: Antioxidant activity assessed as inhibition microsomal lipid peroxidation at 200 ug/ml by thiobarbituric acid test. In kind it is functional. Also noted: scale not given: the % may be the effect or the level left. The conditions noted are these: Microsome.
The nature of data set [3]: Cytotoxicity against primary osteoblast cells. Format: cell-based.
Data set [4] concerns Rattus norvegicus. In words: Antidyslipidemic activity in Charles Foster rat hyperlipidemia model assessed as suppression of triton-induced post heparin lipolytic activity at 100 mg/kg, po after 18 hrs by spectrophotometry relative to control. Format: functional. The essentials: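 Post-heparin lipolytic activity in plasma of male Charles Foster rats given triton WR-1339 400 mg/kg ip plus oral dose 100 mg/kg in gum acacia, six per group, sampled at 18 h; assayed spectrophotometrically per Wing and Robinson, expressed as nmol free fatty acid formed/h/ml plasma; triton group compared with control, treated with triton group.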

Data set [5] can be described thus: Antioxidant activity assessed as inhibition non-enzymatic reactants generated hydroxyl radical production at 200 ug/ml by spectrophotometry. Also noted: scale not given: the % may be the effect or the level left. Format: functional. The essentials: (§1)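 Hydroxyl radicals generated non-enzymically from deoxyribose 2.8 mM, FeSO4 2 mM, sodium ascorbate 2.0 mM and H2O2 2.8 mM in 50 mM KH2PO4 pH 7.4, with or without compound, 37 °C for 90 min; MDA measured spectrophotometrically by thiobarbituric acid method, with reference samples and reagent blanks; mannitol reference.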

For data set [6], the system named is Rattus norvegicus. As to the kind of experiment: Antidyslipidemic activity against triton-induced hyperlipidemia in Charles Foster rat assessed as reduction in total cholesterol level at 100 mg/kg, po after 18 hrs by spectrophotometry relative to control. In kind it is functional. More on the design: scale not given: the % may be the effect or the level left. In short, it runs like this: (§2)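 Male adult Charles Foster rats (200–225 g), six per group. Triton WR-1339 400 mg/kg ip with simultaneous oral dosing at 100 mg/kg in 0.2% w/v gum acacia suspension; diet withdrawn; vehicle controls. At 18 h, thiopentone anaesthesia, retro-orbital blood into EDTA, plasma diluted 1:3 in saline; Tc, Tg, Pl by standard enzymatic kits; Student's t-test versus triton group, P<0.05.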

Data set [7] deals with Rattus norvegicus. In words: Antidyslipidemic activity against triton-induced hyperlipidemia in Charles Foster rat assessed as reduction in triglyceride level at 100 mg/kg, po after 18 hrs by spectrophotometry relative to control. More on the design: scale not given: the % may be the effect or the level left. In kind it is functional. The essentials: as §2
Data set [8] has as its system Vero. As to the kind of experiment: Cytotoxicity against african green monkey Vero cells. Particulars: chlorocebus sabaeus. In kind it is cell-based.
The subject of data set [9] is Rattus norvegicus. As to the kind of experiment: Antidyslipidemic activity against triton-induced hyperlipidemia in Charles Foster rat assessed as reduction in phospholipid level at 100 mg/kg, po after 18 hrs by spectrophotometry relative to control. In kind it is functional. More on the design: scale not given: the % may be the effect or the level left. In short, it runs like this: as §2

Data set [10] can be described thus: Antioxidant activity assessed as inhibition of xanthine-xanthine oxidase generated superoxide anion radical production at 200 ug/ml by spectrophotometry. In kind it is functional. More on the design: scale not given: the % may be the effect or the level left. The essentials:
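Superoxide generated by xanthine, xanthine oxidase 0.04 U and nitroblue tetrazolium in 100 mM phosphate buffer pH 8.2, with or without compound sonicated in buffer; 37 °C for 30 min, stopped with glacial acetic acid; formazan read at 560 nm, percent inhibition from absorption coefficient 7.2 × 10³ M/cm; allopurinol reference.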

Data set [11] can be described thus: Antioxidant activity assessed as inhibition of xanthine-xanthine oxidase generated superoxide anion radical production at 20 ug/ml by spectrophotometry. In kind it is functional. Also noted: scale not given: the % may be the effect or the level left. In short, it runs like this:
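Superoxide generated enzymatically with xanthine, xanthine oxidase (0.04 U) and nitroblue tetrazolium in 100 mM phosphate buffer, pH 8.2, with or without test sample. Samples sonicated in phosphate buffer before use. Incubated 30 min at 37 °C, then stopped with glacial acetic acid. Formazan read at 560 nm. Percent inhibition calculated using formazan absorption coefficient 7.2 × 10³ M/cm.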

The nature of data set [12]: Antioxidant activity assessed as inhibition non-enzymatic reactants generated hydroxyl radical production at 100 ug/ml by spectrophotometry. In kind it is functional. Also noted: scale not given: the % may be the effect or the level left. The essentials: as §1

In the case of `Cc1c(C)c2c(c(C)c1O)CC[C@@](C)(CCC[C@H](C)CCC[C@H](C)CCCC(C)C)O2`, the Activity in data set [1] is 47%.

Take `CN/C=C1/C=C(C=O)c2cccnc2C1=O`: the result in data set [2], in data set [5] and in data set [10] was Active. In addition, the Activity result in [3] is listed as “Non-toxic”; in data set [4], 5%; in data set [6], 26%; in data set [7] it was 24%; in data set [8], “Non-toxic”; in data set [9], 25%.

Consider `O=CC1=C/C(=C/NCCCN2CCOCC2)C(=O)c2ncccc21`, for which the result in [2], in data set [5] and in [10] was inactive. In addition, in data set [4], the Activity worked out at 5%. For the same compound, the result in [6], in data set [7] and in [9] was Active.

Consider `Cc1ccc(N/C=C2/C=C(C=O)c3cccnc3C2=O)cc1`, for which the Activity turned out to be 41% in data set [2]; 5% in [4]; 36% in data set [5]; 23% in data set [6]; 25% in data set [7]; 18% in [9]. In data set [10], the Activity turned out to be 44%.

On to `CCN/C=C1/C=C(C=O)c2cccnc2C1=O`, for which the outcome in data set [2], in data set [5], in data set [6], in data set [7], in data set [9] and in [10] was Active. In addition, the Activity in [4] is listed as 5%.

As to `Cc1ccc(C)c(OCCCC(C)(C)C(=O)O)c1` [GEMFIBROZIL], the Activity turned out to be 27% in data set [4], 36% in data set [6], 38% in [7] and 34% in [9].

`CC(C)CCCCN/C=C1/C=C(C=O)c2cccnc2C1=O`: the result in [2], in data set [5] and in data set [10] was inactive. Moreover, in data set [4], the Activity is given as 5%. For the same compound, the result in [6], in data set [7] and in data set [9] was Active.

Turning to `Oc1ncnc2[nH]ncc12`, the Activity in [11] was 84%.

In the case of `O=CC1=C/C(=C/NCCN2CCOCC2)C(=O)c2ncccc21`, the result in [2], in [5] and in data set [10] was inactive. Further, in data set [4], the Activity is reported as 5%. Besides, the outcome in data set [6], in data set [7] and in [9] was Active.

In the case of `CC(C)(C)N/C=C1/C=C(C=O)c2cccnc2C1=O`, the outcome in [2], in data set [5], in data set [6], in data set [7], in data set [9] and in [10] was Active. The Activity in [4] is 5%.

Take `CC(C)N/C=C1/C=C(C=O)c2cccnc2C1=O`: the Activity in data set [2] amounted to 35%; in data set [4] it was 5%; in data set [5], 38%; in [10], 47%. In addition, the outcome in data set [6], in [7] and in data set [9] was Active.

Regarding `OC[C@@H](O)[C@@H](O)[C@H](O)[C@H](O)CO`, the Activity in data set [12] amounted to 50%.

Turning to `O=CC1=C/C(=C/NCc2ccccc2)C(=O)c2ncccc21`, the result in data set [2], in data set [5] and in [10] was Active. In addition, the Activity in data set [4] came to 5%.
